Measured values published in publication PMC6388690 (Journal of medicinal chemistry, 2018).
Where a name gives a salt, the structure may show the parent alone.

How the values were obtained:
[1] = system: MCF-7 and MDA-MB-231 cells; test: MTT growth inhibition screen in two breast cancer cell lines; type: cell-based, human; conditions: MCF-7 and MDA-MB-231, MTT
How it was run: (§1)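 MTT proliferation assay: cells seeded at 1 × 10^4 per well and treated with DMSO or test compound at 0.1, 0.33, 1.0, 3.3 and 10 μM for 72 h. MTT reagent added, then OD 560 nm read after 1 h at 37°C. Quadruplicate wells per concentration.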

[2] = 2 equiv of GSH at pH 7.4; cited from earlier work
[3] = Reactivity with GSH monitored by 1H NMR; conditions: 37°C, 1.5–2 equiv GSH, pH 7.4, compared to oridonin
[4] = system: NF-κB (p65); test: Western-blot analysis of apoptosis biomarkers; type: cell-based, human; conditions: MDA-MB-231, 48 h, dose-dependent
How it was run: (§2)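 MDA-MB-231 cells given DMSO or test compound at several concentrations for 48 h, then lysed. Protein measured by Bradford (BSA standard); 40 μg resolved by SDS-PAGE and transferred to NC membrane. Blocked in 5% nonfat milk, then primaries overnight: Bcl-2 1:200, cleaved PARP 1:500, NF-κB 1:1000, Bax 1:1000, β-actin 1:2000. Secondary antibody applied; bands detected by ECL.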

[5] = system: cleaved PARP; test: Western-blot analysis of apoptosis biomarkers; type: cell-based, human; conditions: MDA-MB-231, 48 h, dose-dependent
How it was run: as §2

[6] = system: MDA-MB-468 cells; test: MTT cell proliferation assay; type: cell-based, human
How it was run: as §1

[7] = system: MCF-7 cells; test: MTT cell proliferation assay; type: cell-based, human
How it was run: as §1

[8] = system: MDA-MB-231 xenograft tumors; test: MDA-MB-231 orthotopic xenograft tumor growth in nude mice; type: in vivo; conditions: intraperitoneal; for inhibitory effect on tumor growth compared to vehicle: daily
How it was run: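 Female nude mice aged 6–8 weeks, kept in a barrier unit on a 12 h light–dark cycle. Freshly harvested MDA-MB-231 cells (1.0 × 106 in 100 μL PBS) injected into the no. 3 mammary fat pad, then mice randomized into 4 groups. Once tumours reached 80–100 mm3, daily ip test compound (10 or 15 mg/kg), parent natural product or vehicle, all dissolved in DMSO. Tumour volume (V = 0.5 × L × W2) and body weight measured daily; mean ± SEM.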

[9] = system: SK-BR3 cells; test: MTT cell proliferation assay; type: cell-based, human
How it was run: as §1

[10] = system: MDA-MB-468 cells; test: Colony-formation assay; type: cell-based, human; conditions: MDA-MB-468, low micromolar concentrations, 2 weeks
[11] = system: MDA-MB-231 cells; test: Cellular apoptosis assay; type: cell-based, human; conditions: 48 h
How it was run: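 MDA-MB-231 cells, 2.5 × 10^5 per well, exposed to DMSO vehicle or test compound (1, 5, 10, 15 or 20 μM) for 48 h. Adherent and floating cells pooled and washed in PBS, then resuspended in PBS with 1% BSA plus Annexin V and dead-cell reagent for 20 min at room temperature. Read immediately on a cell analyzer; mean ± SD, ≥3 independent experiments.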

[12] = system: MCF-7 cells; test: Colony-formation assay; type: cell-based, human; conditions: MCF-7, low micromolar concentrations, 2 weeks
[13] = system: MDA-MB-231 cells; test: MTT cell proliferation assay; type: cell-based, human
How it was run: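 MDA-MB-231 cells seeded at 1 × 10^4 per well, then exposed to DMSO vehicle or test compound at 0.1, 0.33, 1.0, 3.3 and 10 μM for 72 h. Proliferation read by MTT reagent, with OD at 560 nm after 1 h at 37°C. Quadruplicate wells per concentration. Mean ± SD of at least three independent experiments; one-way ANOVA across groups.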

[14] = system: Bcl-2 to Bax ratio; test: Western-blot analysis of apoptosis biomarkers; type: cell-based, human; conditions: MDA-MB-231, 48 h
How it was run: as §2

[15] = system: SK-BR3 cells; test: Colony-formation assay; type: cell-based, human; conditions: SK-BR3, low micromolar concentrations, 2 weeks
[16] = system: MDA-MB-231 cells; test: Colony-formation assay; type: cell-based, human; conditions: MDA-MB-231, low micromolar concentrations, 2 weeks
[17] = system: MCF-10A cells; test: Growth inhibition on normal mammary epithelial cells; type: cell-based, human; conditions: 48 h
How it was run: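 Normal mammary epithelial MCF-10A cells treated for 48 h with varying concentrations of test compound or the parent natural product. Mean ± SD of three independent experiments. Student t-test against the parent natural product at the same concentration.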

[18] = microsomes
[19] = relatively long time (hours); cited from earlier work
[20] = system: t(8;21) leukemia; conditions: 7.5 and 15 mg/kg; cited from earlier work

C=CCNc1nc2c(s1)CC(C)(C)[C@H]1[C@H](O)[C@]3(O)OC[C@@]21[C@@H]1CC[C@@H]2[C@@H](O)[C@@]13C(=O)C21CN1C(=O)OCC1c2ccccc2-c2ccccc21 (stereo partly drawn) [Compound 42]
antiproliferative activity (in words) [1]: moderate activities

COC(=O)/C=C/C(=O)OC [dimethyl fumarate]
half-life with GSH [2]: 50 to 60 min

C=C1C(=O)[C@@]23[C@@H]4OC(C)(C)O[C@@]25OC[C@@]2([C@H]([C@@H]5O)C(C)(C)CC[C@@H]2O)[C@@H]3CC[C@@H]14 [Compound 20]
Reactivity / stability of covalent warhead toward GSH (in words) [3]: slightly weakens the reactivity of the enone

C=C1C(=O)[C@]23[C@H](OC(=O)[C@H](C)N)[C@H]1CC[C@H]2[C@@]12CO[C@@]3(O)[C@@H](O)[C@@H]1C(C)(C)CC[C@@H]2O.O=C(O)C(F)(F)F [Compound 14]
Reactivity / stability of covalent warhead toward GSH (in words) [3]: may enhance the enone’s reactivity

C=CCNc1nc2c(s1)CC(C)(C)[C@H]1[C@H](O)[C@]3(O)OC[C@@]21[C@@H]1CC[C@@H]2[C@@H](O)[C@@]13C(=O)C21CN1 (stereo partly drawn) [Compound 43]
antiproliferative activity (in words) [1]: moderate activities

C=CC(=O)N1CC12C(=O)[C@@]13[C@@H]4OC(C)(C)O[C@@]15OC[C@@]1([C@H]([C@@H]5O)C(C)(C)CC[C@@H]1O)[C@@H]3CC[C@H]42 (stereo partly drawn) [Compound 44]
NF-κB (p65) protein expression [4]: down-regulation
cleaved PARP expression [5]: up-regulation
suppression of proliferation (dose-dependent) [6]: suppressed the proliferation
suppression of proliferation (dose-dependent) [7]: suppressed the proliferation
antitumor efficacy, 44 versus oridonin ([8]; 10 mg/kg): comparable efficacy
inhibitory effect on tumor growth compared to vehicle ([8]; 10 mg/kg): significant inhibitory effect
inhibitory effect on tumor growth compared to vehicle ([8]; 15 mg/kg): significant inhibitory effect
inhibitory effect on tumor growth compared to the oridonin group ([8]; 15 mg/kg, one-way ANOVA p = 0.0023): better inhibitory effect
suppression of proliferation (dose-dependent) [9]: suppressed the proliferation
inhibition of colony formation [10]: significantly inhibit the colony formation
apoptotic cells (early and late apoptosis together) ([11]; 10 μM): 18.2%
apoptotic cells (early and late apoptosis together) ([11]; 15 μM): 26.8%
apoptotic cells (early and late apoptosis together) ([11]; 20 μM): 47.6%
inhibition of colony formation [12]: significantly inhibit the colony formation
suppression of proliferation (dose-dependent) [13]: suppressed the proliferation
ratio of Bcl-2 to Bax [14]: reduced
inhibition of colony formation [15]: significantly inhibit the colony formation
inhibition of colony formation [16]: significantly inhibit the colony formation
growth-inhibitory activity against MCF-10A in comparison to oridonin ([17]; 0–10 μM): comparable
growth-inhibitory activity against MCF-10A in comparison to oridonin ([17]; 15~100 μM): significantly lower

CC1(C)O[C@@H]2[C@H]3CC[C@H]4[C@@]56CO[C@@](O1)([C@@H](O)[C@@H]5C(C)(C)CC[C@@H]6O)[C@@]24C(=O)C31CN1 (stereo partly drawn) [Compound 25, (2R,3′S,3a′R,3a1′R,6a′R,7′S,11′S,11a′S)-7′,11′-Dihydroxy-5′,5′,8′,8′-tetramethyldecahydro-2′H-spiro[aziridine-2,15′-[6a,11a]-(epoxymethano)[3,3a1]ethanophenanthro[1,10-de][1,3]dioxin]-14’-one]
microsomal stability compared to oridonin [18]: higher microsomal and plasma stability

C=C1C(=O)[C@]23[C@H](O)[C@H]1CC[C@H]2[C@@]12CO[C@]3(O)[C@@H](O)[C@@H]1C(C)(C)CC[C@@H]2O [oridonin]
stability in strong acidic or basic media [19]: not stable
inhibition of tumor growth [20]: Inhibition of tumor growth in t(8;21) leukemia murine model (7.5 and 15 mg/kg)
antitumor efficacy, 44 versus oridonin ([8]; 10 mg/kg): comparable efficacy

CCC(=O)N1CC12C(=O)[C@@]13[C@@H]4OC(C)(C)O[C@@]15OC[C@@]1([C@H]([C@@H]5O)C(C)(C)CC[C@@H]1O)[C@@H]3CC[C@H]42 (stereo partly drawn) [Compound 45]
antiproliferative activity (in words) [1]: complete loss of activity
